Screening data (PubChem)
This is a sample that favours compounds with a hit; in the whole collection about 1.7% have one here.
PfGluPho inh: PfG6PD (Plasmodium falciparum) enzyme inhibition. 0.78% of 350,000 active. PfGluPho enzyme, NADPH resazurin-diaphorase fluorescence. AID 504690. inhibition, % at 20 µM;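 active = inhibition reaching at least a set limit at 20 µM in the primary screen, cut at about 59% in these data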;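 also: 0% = DMSO wells with substrate and 100% = DMSO wells lacking glucose-6-phosphate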
B2AR ag: human beta-2 adrenergic receptor agonism by FAP. P07550. Am2.2-beta2AR cells, FAP receptor internalization, flow cytometry. response, % (concentration not given with the values). 0.43% of 340,000 active. AID 504454;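 active = response above a set limit, near 3 SD of response in nonfluorescent compounds, cut at about 42% in these data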
APJ antagonist: blocks the human apelin receptor APJ | AID 2521 | CHO-K1 APJ beta-arrestin complementation, luminescence | P35414 | inhibition, % at 20 µM | 0.32% of 330,000 active;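 active = inhibition above about 40% at 20 µM, limit read from the data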;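 also: cells challenged with 10 nM apelin-13 agonist together with compound; plate controls were apelin-13 plus DMSO wells for no effect and DMSO wells lacking apelin-13 for full effect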
CXCR6 inh: inhibitors of human CXCR6 receptor; 0.36% of 360,000 active; CHO-K1 PathHunter CXCR6 beta-arrestin, luminescence; O00574; AID 602244; inhibition, % at 20 µM; in the data active = inhibition above about 34%, passing the limit was not always enough;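 also: antagonist mode with CXCL16 agonist at 10 nM final; 0% = 10 nM CXCL16 with DMSO and 100% = unstimulated wells without agonist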
Target sequence (O00574 whole entry, looked up): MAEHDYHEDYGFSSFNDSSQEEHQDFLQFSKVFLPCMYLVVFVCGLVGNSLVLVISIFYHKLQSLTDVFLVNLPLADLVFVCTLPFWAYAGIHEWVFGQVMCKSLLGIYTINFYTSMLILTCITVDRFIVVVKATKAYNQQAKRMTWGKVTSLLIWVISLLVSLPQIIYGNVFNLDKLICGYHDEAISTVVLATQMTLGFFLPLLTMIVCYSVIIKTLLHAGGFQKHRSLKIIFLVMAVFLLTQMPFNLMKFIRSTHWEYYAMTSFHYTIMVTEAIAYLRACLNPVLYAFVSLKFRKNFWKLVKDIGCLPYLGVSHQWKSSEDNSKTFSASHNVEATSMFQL
APJ agonist: activates the human apelin receptor APJ; P35414; CHO-K1 APJ PathHunter beta-arrestin, luminescence; 0% DMSO wells, 100% apelin; activation, % at 20 µM; 0.11% of 330,000 active; AID 2520;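 active = activation more than six SD over the plate average, tested at 20 µM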;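 also: 0% = DMSO alone and 100% = apelin-13 at 10 nM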
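system = engineered CHO-K1 APJ arrestin reporter cells | input = 1000 cells per well | timing = overnight seeding, 90 min compound at 25 °C, 1 h detection | measured by = enzyme-fragment complementation luminescence | read-out = beta-arrestin recruitment to APJ as agonist activity, luminescent signal | control set = negative DMSO alone, positive Apelin-13 at 10 nM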
CCR6 antag: CCR6 (human) receptor antagonism; P51684; CHO-K1 CCR6 PathHunter beta-arrestin, luminescence, CCL20-stimulated; inhibition, % at 20 µM; 0.49% of 340,000 active; AID 493098;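 active = compounds whose inhibition of the agonist-driven luminescence signal at 20 µM reaches about 50%, limit read from the data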;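 also: cells stimulated with CCL20 at 14 nM final; plate controls were DMSO with CCL20 for no effect and DMSO without agonist for full effect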
PfG6PD confirm: confirmation of Plasmodium falciparum G6PD inhibitors; inhibition, % at 20 µM; recombinant PfGluPho, NADPH-diaphorase-resazurin fluorescence; 34% of 2,400 active; shares compounds with PfGluPho inh;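 active = inhibition of at least 50% at 20 µM in any single replicate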;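 also: 0% = DMSO with substrate and 100% = DMSO lacking glucose-6-phosphate substrate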
Diaphorase 10uM: diaphorase inhibition or oxidation at 10 uM NADPH | inhibition, % at 20 µM | shares compounds with PfGluPho inh | diaphorase-coupled resazurin reduction, fluorescence, NADPH 10 uM | 39% of 820 active | AID 504862;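 active = average inhibition reaching 50% or more with the compound at 20 µM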;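 also: resorufin red fluorescence formed as diaphorase reduces resazurin using NADPH; 0% = DMSO with enzyme and 100% = DMSO without enzyme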
Diaphorase 30uM: counter-screen for P. falciparum G6PD inhibitors: diaphorase inhibitors, oxidizers; Diaphorase/resazurin coupled assay, resorufin fluorescence, 30 uM NADPH; 29% of 820 active; inhibition, % at 20 µM; shares compounds with PfGluPho inh;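 active = inhibition averaging 50% or more, tested at 20 µM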;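 also: 0% = DMSO with enzyme and 100% = DMSO wells lacking diaphorase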
Starred values were filed as active, the others as inactive; / = no result given.

SMILES	PfGluPho inh	B2AR ag	APJ antagonist	CXCR6 inh	APJ agonist	CCR6 antag	PfG6PD confirm	others
COCCNC(=O)C1(C)CCCN(Cc2ccc(Cl)c(Cl)c2)C1 (stereo unspecified)	/	/	/	4	/	/	/
Cc1ccc(-c2ccc(S(=O)(=O)Nc3cccnc3)cc2)cc1	-20	9	4	0	5	7	/
O=C(Sc1n[nH]c(=O)[nH]c1=O)c1ccccc1	111*	-18	/	-4	/	-18	93*	Diaphorase 10uM=-8;Diaphorase 30uM=-9
CC1(C)CN(c2ccccc2)N(C(=O)c2ccc(C#N)cc2)C1=O	95*	2	-7	-1	5	12	68*	Diaphorase 10uM=1;Diaphorase 30uM=1
C[C@@H]1CN([C@H](C)CO)C(=O)CCCn2nncc2CO[C@H]1CN(C)Cc1ccc2cccnc2c1	-1	/	/	-16	/	/	/
NS(=O)(=O)c1ccc(N/N=C/c2ccc(O)c(O)c2O)c([N+](=O)[O-])c1	87*	-25	/	10	/	33	70*	Diaphorase 10uM=5;Diaphorase 30uM=-3
CCOC(=O)CSc1nnc(NC(=O)c2cccc([N+](=O)[O-])c2)s1	80*	0	11	9	-3	11	58*	Diaphorase 10uM=51*;Diaphorase 30uM=39
N#Cc1cc2c([nH]c1=S)CCCCCC2	63*	-4	1	0	0	-17	22
CCc1cccc(NC(=O)c2cnn(-c3ccccc3)c2C)c1	49	-1	9	-2	0	20	/
CCOC(=O)C1Nc2ccc(C(=O)O)cc2C2C=CCC12 (stereo unspecified)	62*	-7	0	-5	-2	13	21
N=C1/C(=C\c2ccc(-c3cc(Cl)cc(Cl)c3)o2)C(=O)N=C2SC=C(c3ccccc3)N12	7	9	35	31	-3	35	/
Cc1cc(C)c2nc(-c3ccccn3)cc(C(=O)N3CCCC3)c2c1	7	6	12	8	-9	10	/
COc1cccc(NC(=O)C(C)OC(=O)c2n[nH]c3ccccc23)c1 (stereo unspecified)	15	-1	-9	3	-2	5	/
Clc1nssc1=Nc1nncs1	100*	1	26	18	-1	15	82*	Diaphorase 10uM=1;Diaphorase 30uM=-16
Cc1nc(SCC(=O)c2ccc(F)cc2)n[nH]1	63*	-1	-8	3	0	27	-15
Nc1ncccc1C(=O)OCC(=O)N1CCN(S(=O)(=O)c2ccc(Cl)cc2)CC1	2	2	10	4	0	-2	/
O=Cc1cc2cc3c(cc2nc1Cl)OCCO3	-1	/	-5	/	5	-13	/
COc1ccc(N2CSC3=C(C#N)C(c4ccc(OC)c(OC)c4)CC(=O)N3C2)c(OC)c1 (stereo unspecified)	80*	-4	9	-13	1	7	65*	Diaphorase 10uM=5;Diaphorase 30uM=11
O=C(Nc1cc(C(F)(F)F)ccc1N1CCOCC1)C1Cc2ccccc2CN1C(=O)c1ccco1 (stereo unspecified)	81*	1	30	22	-7	36	23
COC(=O)CCC(=O)OC1(C)C(=O)C2=CN(Cc3ccc(OC)cc3)C(c3ccc(OC)cc3)=CC2=C(Br)C1=O (stereo unspecified)	54	-5	-133	-15	17	3	/
COc1ccc([N+](=O)[O-])cc1NC(=O)CSCc1cc(C)cc(C)c1	59*	-5	11	11	-4	22	16
O=C(Nc1sc2c(c1C(=O)O)CCC2)c1ccc(F)cc1	91*	-3	-31	1	-1	-25	54*	Diaphorase 10uM=42;Diaphorase 30uM=39
O=C(c1ccccc1)c1ccccc1C(=O)N1CCOCC1	2	18	-5	7	4	0	/
CC(C)C(=O)N1CCC1(C)C(=O)Nc1cccc(Oc2ccccc2)c1 (stereo unspecified)	/	/	/	5	/	/	/
